# Compound activity (PubChem BioAssay)
# XBP1 UPR activ – activators of adaptive arm of unfolded protein response (XBP1). CHO-XBP1 luciferase reporter, IRE1-XBP1 UPR activation, luminescence; percent of tunicamycin response, DMSO as zero. activation, % at 20 µM. 330,000 tested, 0.33% active. AID 463104;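 active = versus positive control, 20 µM dose yields 30% or more activation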;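 also: 100% = tunicamycin at 10 µg/mL and 0% = DMSO only wells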
#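 Test system: CHO-XBP1 luciferase reporter cells | Buffer or medium: Serum-containing F12 medium, 10% FBS | Schedule: 6 h compound exposure at 37 °C, 5% CO2 | Detection: Steady-Glo luciferase glow luminescence, 10 min after reagent addition | Read-out basis: Activation, % of tunicamycin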
# T cruzi inh – blocks replication of Trypanosoma cruzi; T. cruzi beta-gal in NIH3T3, luminescence, 90 h; inhibition, % (no concentration beside the values); 300,000 tested, 1.4% active; AID 1885;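 active = mean inhibition across valid replicates above about 55%, limit read from the data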;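 also: signal also drops with host cell toxicity which is not excluded here; 0% = plate median of DMSO wells and 100% = zero luminescence signal; higher percent means less beta-gal luminescence so fewer parasites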
#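 System: Mouse NIH/3T3 fibroblasts infected with β-gal-expressing T. cruzi Tulahuen C4 | Quantity: NIH/3T3 cells, 5,000 per well | Reagent: 5000 reporter trypomastigotes per well | Dosing: Compound pinned at 50 nL/well, DMSO | Schedule: 3 h host attachment, then at least 90 h co-culture | Detection: GalScreen luminescence, 60 min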
# CSC inhib – cancer stem cell inhibition; cancer stem cell-like cells viability, luminescence; inhibition, % at 7.5 µM; 300,000 tested, 1.1% active; AID 2717; in the data active = inhibition above about 75%; tested in HMLE shEcad cells
# Mdm2-MdmX inh – human Mdm2/MdmX binding inhibition; SaOS-2 split-luciferase Mdm2/MdmX complementation, luminescence; inhibition, % at 8 µM; 330,000 tested, 3% active; AID 485346; O15151+Q00987;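 active = inhibition of at least 50% at 8 µM in the primary screen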
# Beta apoptosis – blocks beta cell apoptosis. INS-1E cytokine-induced death, ATP luminescence, 48 h; percent of positive-control rescue, neutral wells zero. protection from apoptosis, % (test concentration not listed). 300,000 tested, 0.8% active. AID 435005;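 active = Every replicate reaches about 75%, or at least half do and their mean reaches it too, limit read from the data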;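 also: 0% = cytokine-treated negative control wells and 100% = positive control rescue; higher means more ATP so stronger rescue from cytokine killing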
# CHOP UPR activ – activators of apoptotic arm of unfolded protein response (CHOP); CHO-CHOP luciferase reporter, UPR activation, luminescence; percent of tunicamycin response over DMSO baseline; activation, % at 10 µM; 330,000 tested, 0.34% active; AID 449763;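 active = at 10 µM dose, activation of 40% or more, normalized to positive control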;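 also: 100% = tunicamycin at 10 µg/mL and 0% = DMSO alone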
#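 Test system: CHO-CHOP cells, stable luciferase reporter of PERK-eIF2a-CHOP signalling | Quantity: 500 CHO-CHOP cells per well | Buffer or medium: F12 plus 10% serum | Compound dosing: 10 µM single point, 0.5% DMSO | Schedule: 6 h compound treatment, 37 °C | Signal: Luciferase luminescence | Control set: Tunicamycin high control, DMSO low control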
# * = called active by the depositor; / = no result shown. Hits are enriched below; roughly 5% of the tested compounds scored in any of these assays.
SMILES,XBP1 UPR activ,T cruzi inh,CSC inhib,Mdm2-MdmX inh,Beta apoptosis,CHOP UPR activ
CCOCCCNS(=O)(=O)c1ccc(NC(=O)N2c3ccccc3Sc3ccccc32)cc1,-4.1,31.7,/,47.3,/,-0.2
CSc1ncc(CN2CCc3c([nH]c4ccccc34)C2c2cccc(O)c2)cn1 (centres undefined),2.9,11.7,8.1,24.6,1.5,-0.4
COc1cc(O)ccc1/C=N/NC(=O)c1ccc([N+](=O)[O-])cc1,-0.5,2.4,-1.2,8.6,-4.0,0.0
COc1ccccc1OCC(=O)Nc1cc(Cl)ccc1N1CCCCC1,0.9,/,30.7,9.9,-5.0,-1.3
Cc1ccc(Cc2cc(-c3ccc(C)cc3)n[nH]c2=O)cc1,2.2,4.2,-14.8,-7.9,-18.6,0.4
Cc1cccc(Nc2nc(-c3ccc(O)cc3O)cs2)n1,1.9,-15.2,96.5*,-86.2,-0.6,4.8
Cc1ncc(CN2CCCC(C(=O)Nc3ccc(-c4cccc(F)c4)cc3)C2)s1 (centres undefined),-1.5,34.6,101.0*,22.6,-11.2,3.8
COC(C(=O)Nc1ccnn1C1CCN(Cc2cnn(C(C)C)c2)CC1)c1ccccc1 (centres undefined),-3.8,-5.5,-13.4,1.9,-10.7,1.0
Cc1cccc(CSc2nc3c(c(-c4cccs4)c2C#N)CN(C)CC3)c1,-2.4,57.5*,-1.6,21.9,/,0.8
c1ccc(COc2ccc(OCCN3CCCC3)cc2)cc1,0.2,55.2*,13.8,-26.4,-3.2,8.8
Cc1ccc(CNC(=O)C2CSC3(C)CCC(=O)N23)cc1 (centres undefined),-2.2,/,-16.4,-1.9,-4.7,-1.8
O=C(Nc1ccc(N2CCCCC2)cc1)c1cc([N+](=O)[O-])cc([N+](=O)[O-])c1,1.6,60.1*,6.4,20.4,9.0,-0.4
COc1ccc(S(=O)(=O)N(C)c2ccc(C(=O)NCc3ccco3)cc2)cc1OC,-2.2,1.7,0.0,1.2,-0.9,4.2
CCOc1ccccc1N=C1SC(CC(=O)Nc2ccc(OC)cc2OC)C(=O)N1CCC1=CCCCC1 (centres undefined),-3.9,58.4*,14.4,43.1,76.3*,2.4
CCN(CC)CCN(C(=O)c1ccc2c(c1)OCCO2)c1nc2ccc(C)cc2s1,-1.0,68.6*,13.5,-0.5,-9.0,1.7
COc1ccc(-c2csc3ncnc(N4CCN(S(=O)(=O)c5ccc(C)c(C)c5)CC4)c23)cc1,-0.5,55.2*,-3.9,44.2,12.2,6.1
O=[N+]([O-])c1ccc(-n2nnnc2-c2ccccc2)c([N+](=O)[O-])c1,/,62.3*,62.8,/,-6.8,/
COC(=O)Cn1c(=NC(=O)C2COc3ccccc3O2)sc2cc(S(N)(=O)=O)ccc21 (centres undefined),-1.4,0.3,-9.6,-25.2,-5.5,1.2
Cc1ccc(C)c(OCCCCCn2ccnc2)c1,-0.4,72.3*,49.3,-7.7,5.5,-1.3
Cc1cccc(C)c1OCC(=O)OC/C(O)=C(\C#N)c1nc2ccccc2[nH]1,-3.7,-12.7,-2.0,-15.7,0.2,0.5
O=[N+]([O-])c1ccc(-n2nnnc2-c2ccccc2)cc1,-0.3,22.0,-0.9,-15.6,4.7,-3.4
O=C(COc1ccccc1C(=O)NCc1ccncc1)Nc1ccc(Br)cc1,-4.5,57.2*,17.3,14.0,2.9,0.8
Cc1ccc(C)c(NC(=O)CSc2nc3nc(-c4cccs4)cc(C(F)(F)F)c3c(=O)[nH]2)c1,2.7,-8.6,95.8*,45.1,11.4,-1.6
COc1cccc(-n2c(SCC(=O)NCCC3=CCCCC3)nc3n[nH]c(C)c3c2=N)c1,-2.5,13.6,-12.4,17.4,11.3,1.8
CN1CCN(c2ccc(CNS(=O)(=O)Cc3cccc(C(F)(F)F)c3)cc2)CC1,-3.5,-2.6,43.8,21.0,86.5*,4.0
CCOC(=O)c1ccc(-n2[nH]c(-c3ccccc3)cc2=O)cc1,0.1,0.2,79.0*,31.7,11.7,-0.5
O=C(CCCn1cnc([N+](=O)[O-])n1)Nc1ccc(Cl)cc1Cl,1.7,58.5*,-3.8,15.0,-0.2,1.8
COCC(=O)Nc1ccccc1-c1ccccc1,-2.6,-17.9,/,-37.8,/,1.0
CCN(CC)CCC(=O)Nc1cccc2c1C(=O)c1ccccc1C2=O,-2.5,55.8*,24.7,46.1,98.0*,-0.8
C/C(=N\N1C(=O)c2ccccc2NC1c1ccccc1)c1ccccc1O (centres undefined),-0.6,65.6*,3.3,-21.8,87.2*,3.8
